Data: ChEMBL document CHEMBL1143064, “Novel 9a-carbamoyl- and 9a-thiocarbamoyl-3-decladinosyl-6-hydroxy and 6-methoxy derivatives of 15-membered macrolides” (Bioorg Med Chem, 2007)

Columns and labels:
Staphylococcus aureus [1] = assay: Antibacterial activity against Staphylococcus aureus-M after 24 hrs by microdilution method; assay type: functional
In short: (§1)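 Broth microdilution in Mueller–Hinton medium run on an automated liquid handler. Compounds dissolved in DMF (5 mg/ml stock) and tested in medium from 64 to 0.125 µg/ml. Plates incubated 24 h at 37 °C, then growth read as absorbance at 600 nm. MIC taken as the concentration giving 90% growth inhibition.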

Streptococcus pneumoniae [2] = assay: Antibacterial activity against Streptococcus pneumoniae after 24 hrs by microdilution method; assay type: functional; in short: as §1
Streptococcus pneumoniae [3] = assay: Antibacterial activity against Streptococcus pneumoniae-M after 24 hrs by microdilution method; assay type: functional; in short: as §1
Staphylococcus aureus [4] = assay: Antibacterial activity against Staphylococcus aureus-cMLS after 24 hrs by microdilution method; assay type: functional; in short: as §1
Saccharomyces cerevisiae = assay: Toxicity against Saccharomyces cerevisiae; assay type: organism-based; conditions: in vivo
In short: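 Yeast used as a surrogate for eukaryotic cell toxicity. Microdilution in Mueller–Hinton medium with compound from a DMF stock (5 mg/ml), final range 64 to 0.125 µg/ml. Incubated 24 h at 37 °C, with optical density read at 600 nm. MIC defined as the concentration inhibiting growth by 90%.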

Haemophilus influenzae = assay: Antibacterial activity against Haemophilus influenzae after 24 hrs by microdilution method; assay type: functional; in short: as §1
Streptococcus pyogenes [5] = assay: Antibacterial activity against Streptococcus pyogenes-M after 24 hrs by microdilution method; assay type: functional; in short: as §1
Streptococcus pyogenes [6] = assay: Antibacterial activity against Streptococcus pyogenes after 24 hrs by microdilution method; assay type: functional; in short: as §1

SMILES	MIC (Staphylococcus aureus [1])	MIC (Streptococcus pneumoniae [2])	MIC (Streptococcus pneumoniae [3])	MIC (Staphylococcus aureus [4])	MIC (Haemophilus influenzae)	MIC (Streptococcus pyogenes [5])	MIC (Streptococcus pyogenes [6])	Activity (Saccharomyces cerevisiae)
CC[C@H]1OC(=O)[C@H](C)[C@@H](O)[C@H](C)[C@@H](O[C@@H]2O[C@H](C)C[C@H](N(C)C)[C@H]2O)[C@](C)(O)C[C@@H](C)CN(C(=O)NC(C)(C)C)[C@H](C)[C@@H](O)[C@]1(C)O	> 64 µg/mL	> 64 µg/mL	> 64 µg/mL	> 64 µg/mL	> 64 µg/mL	> 64 µg/mL	> 64 µg/mL	Non-toxic
CC[C@H]1OC(=O)[C@H](C)[C@@H](O)[C@H](C)[C@@H](O[C@@H]2O[C@H](C)C[C@H](N(C)C)[C@H]2O)[C@](C)(O)C[C@@H](C)CN(C(=O)NCc2ccccc2)[C@H](C)[C@@H](O)[C@]1(C)O	> 64 µg/mL	> 64 µg/mL	> 64 µg/mL	> 64 µg/mL	> 64 µg/mL	> 64 µg/mL	> 64 µg/mL	Non-toxic
CCNC(=O)N1C[C@H](C)C[C@@](C)(O)[C@H](O[C@@H]2O[C@H](C)C[C@H](N(C)C)[C@H]2O)[C@@H](C)[C@H](O)[C@@H](C)C(=O)O[C@H](CC)[C@@](C)(O)[C@H](O)[C@H]1C	> 64 µg/mL	> 64 µg/mL	> 64 µg/mL	> 64 µg/mL	> 64 µg/mL	> 64 µg/mL	> 64 µg/mL	Non-toxic

Further lines, with some results ahead:

MIC (Staphylococcus aureus [1])	MIC (Streptococcus pneumoniae [2])	MIC (Streptococcus pneumoniae [3])	MIC (Staphylococcus aureus [4])	MIC (Haemophilus influenzae)	MIC (Streptococcus pyogenes [5])	MIC (Streptococcus pyogenes [6])	SMILES	Activity (Saccharomyces cerevisiae)
> 64 µg/mL	> 64 µg/mL	> 64 µg/mL	> 64 µg/mL	> 64 µg/mL	> 64 µg/mL	> 64 µg/mL	CC[C@H]1OC(=O)[C@H](C)[C@@H](O)[C@H](C)[C@@H](O[C@@H]2O[C@H](C)C[C@H](N(C)C)[C@H]2O)[C@](C)(O)C[C@@H](C)CN(C(=O)Nc2cccc(C(F)(F)F)c2)[C@H](C)[C@@H](O)[C@]1(C)O	Non-toxic
> 64 µg/mL	> 64 µg/mL	> 64 µg/mL	> 64 µg/mL	> 64 µg/mL	> 64 µg/mL	> 64 µg/mL	CC[C@H]1OC(=O)[C@H](C)[C@@H](O)[C@H](C)[C@@H](O[C@@H]2O[C@H](C)C[C@H](N(C)C)[C@H]2O)[C@](C)(O)C[C@@H](C)CN(C(=S)Nc2cccc(C(F)(F)F)c2)[C@H](C)[C@@H](O)[C@]1(C)O	Non-toxic
> 64 µg/mL	> 64 µg/mL	> 64 µg/mL	> 64 µg/mL	> 64 µg/mL	> 64 µg/mL	> 64 µg/mL	CC[C@H]1OC(=O)[C@H](C)[C@@H](O)[C@H](C)[C@@H](O[C@@H]2O[C@H](C)C[C@H](N(C)C)[C@H]2O)[C@](C)(O)C[C@@H](C)CN(C(=O)Nc2ccccc2C(F)(F)F)[C@H](C)[C@@H](O)[C@]1(C)O	Non-toxic
